This excerpt belongs to a sample that is enriched for hits.
CHOP UPR activ: apoptotic UPR (CHOP) activation; actives 0.34% (n = 330,000); CHO-CHOP luciferase reporter, luminescence; percent of tunicamycin response over DMSO baseline; activation, % at 10 µM;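 active = at 10 µM dose, activation of 40% or more, normalized to positive control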;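 note: 100% = tunicamycin at 10 µg/mL and 0% = DMSO alone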
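System: CHO CHOP reporter cells. Amount: 500 cells per well. Buffer or medium: F12 medium, 10% FBS. Compound dosing: one dose, 10 µM in 0.5% DMSO. Incubation: 6 h compound exposure at 37 °C after overnight seeding. Technique: Steady-Glo luciferase luminescence. Benchmarks: tunicamycin and DMSO controls.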
CHOP inhibitor: CHOP inhibition in unfolded protein response; actives 3.8% (n = 220,000); CHO-K1 CHOP-promoter luciferase, tunicamycin-induced, 15-18 h; inhibition, % at 10 µM;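 active = compounds that reduced the stress-induced luciferase reporter signal by more than about 70% of percent inhibition, limit read from the data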;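 note: 0% = tunicamycin plus vehicle and 100% = wells without tunicamycin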
NOD2 RIPK2 PPI: inhibitors of human NOD2-RIPK2 interaction. O43353. CHO BLA complementation NOD2-RIPK2, CCF4 ratio. inhibition, % at 4.98 µM. actives 0.38% (n = 360,000). AID 624267; in the data active = inhibition above about 21%;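 note: 0% = vehicle only and 100% = reference blocker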
TLR9-MyD88 block: blocks human TLR9 binding to MyD88. Q9NR96+Q99836. CHO BLA complementation TLR9-MyD88, CCF4 FRET ratio. inhibition, % at 4.98 µM. actives 0.21% (n = 340,000). AID 504734;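 active = inhibition above the mean over all tested compounds plus 3 SD, cut at about 21% in these data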;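 note: 0% = DMSO only wells and 100% = clavulanate BLA inhibitor control wells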
Target sequence (Q99836 whole entry, looked up): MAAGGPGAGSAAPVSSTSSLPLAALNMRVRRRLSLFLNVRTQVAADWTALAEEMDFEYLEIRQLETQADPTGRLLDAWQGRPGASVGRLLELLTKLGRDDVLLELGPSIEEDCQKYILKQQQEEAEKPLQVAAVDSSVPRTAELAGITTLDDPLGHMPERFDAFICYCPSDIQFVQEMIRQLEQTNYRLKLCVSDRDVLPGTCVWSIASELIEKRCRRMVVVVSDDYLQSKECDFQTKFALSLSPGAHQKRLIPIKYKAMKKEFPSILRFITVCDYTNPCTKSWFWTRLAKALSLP
Target sequence (Q9NR96 whole entry, looked up): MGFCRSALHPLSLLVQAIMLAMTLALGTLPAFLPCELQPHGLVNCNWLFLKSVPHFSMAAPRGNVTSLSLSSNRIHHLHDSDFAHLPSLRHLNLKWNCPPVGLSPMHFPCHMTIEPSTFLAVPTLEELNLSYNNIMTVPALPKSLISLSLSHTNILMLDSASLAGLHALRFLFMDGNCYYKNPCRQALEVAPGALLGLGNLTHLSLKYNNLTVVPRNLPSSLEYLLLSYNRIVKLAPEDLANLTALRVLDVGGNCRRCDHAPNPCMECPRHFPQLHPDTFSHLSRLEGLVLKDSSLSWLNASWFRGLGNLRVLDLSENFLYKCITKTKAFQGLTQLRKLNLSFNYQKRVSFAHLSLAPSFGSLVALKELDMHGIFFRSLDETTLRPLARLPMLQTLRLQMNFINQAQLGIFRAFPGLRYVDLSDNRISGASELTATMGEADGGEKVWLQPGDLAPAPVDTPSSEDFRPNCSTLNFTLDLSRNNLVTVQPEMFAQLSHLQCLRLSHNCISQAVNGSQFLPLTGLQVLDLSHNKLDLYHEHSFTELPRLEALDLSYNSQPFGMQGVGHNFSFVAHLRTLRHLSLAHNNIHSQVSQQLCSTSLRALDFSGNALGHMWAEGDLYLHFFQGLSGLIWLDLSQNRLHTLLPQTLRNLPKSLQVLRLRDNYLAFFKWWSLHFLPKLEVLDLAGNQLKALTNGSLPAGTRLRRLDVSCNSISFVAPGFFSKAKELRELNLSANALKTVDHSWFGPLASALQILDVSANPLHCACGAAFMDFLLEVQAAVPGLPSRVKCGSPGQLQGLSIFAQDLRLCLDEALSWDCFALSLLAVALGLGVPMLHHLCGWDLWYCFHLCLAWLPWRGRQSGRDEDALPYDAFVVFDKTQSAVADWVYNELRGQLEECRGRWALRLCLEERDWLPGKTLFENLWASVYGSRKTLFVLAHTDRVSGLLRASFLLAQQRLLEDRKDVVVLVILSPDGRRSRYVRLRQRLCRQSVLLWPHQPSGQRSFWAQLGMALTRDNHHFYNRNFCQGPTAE
UPR XBP1 act: activators of adaptive arm of unfolded protein response (XBP1). activation, % at 20 µM. actives 0.33% (n = 330,000). CHO-XBP1 luciferase reporter, IRE1-XBP1 UPR activation, luminescence; percent of tunicamycin response, DMSO as zero;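 active = versus positive control, 20 µM dose yields 30% or more activation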;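 note: 100% = tunicamycin at 10 µg/mL and 0% = DMSO only wells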
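Material – CHO cell line with stable XBP1 luciferase reporter · Buffer or medium – F12 plus 10% FBS · Compound – single point, 20 µM final compound, 1% DMSO · Schedule – 16-18 h cell attachment at 37 °C, then 6 h compound exposure · Signal – Steady-Glo luminescence read · Benchmarks – high control tunicamycin 10 µg/mL final, low control DMSO vehicle only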
TLR4 MyD88 comp: TLR4-MyD88 interaction inhibition in cells; O00206+Q99836; inhibition, % at 8.4 µM; AID 861; HeLa CL3-4 TLR4/MyD88 BLA complementation, FRET ratio; actives 0.18% (n = 200,000); in the data active = inhibition above about 25%;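 note: 0% = vehicle and 100% = reference inhibitor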
The depositor's hits bear a star; · = no result given.

SMILES | CHOP UPR activ | CHOP inhibitor | NOD2 RIPK2 PPI | TLR9-MyD88 block | UPR XBP1 act | TLR4 MyD88 comp
CCCCn1nnnc1C1(C)CCC(=O)N1Cc1cccnc1 (stereo not given) | · | · | -3.6 | · | · | ·
CCOC(=O)C(=O)N(C)c1c(CC)nc2c(OCc3ccccc3)cccn12 | · | · | -9.5 | · | · | ·
COC(=O)c1c(NC(=O)Cn2cnc([N+](=O)[O-])n2)sc2c1CCC(C)C2 (stereo not given) | 1.7 | 74.9* | -25.1 | -3.5 | 4.3 | 5.5
COc1cc(C(=O)Nc2ccc(-c3nc4cc(C)ccc4o3)c(O)c2)cc(OC)c1OC | 13.0 | 8.0 | 8.9 | 2.3 | 10.3 | -1.6
CC(C)Nc1ncnc2c1ncn2[C@H]1CN(Cc2cccs2)C[C@@H](CO)O1 | · | · | -11.3 | · | · | ·
CCOC(=O)c1cc(CC)sc1NC(=O)Cc1ccsc1 | -1.7 | 75.5* | -1.5 | 5.1 | -2.8 | -8.6
O=C1Nc2cc(Cl)ccc2C1(N1CCNCC1)C(F)(F)F (stereo not given) | -1.6 | 80.1* | 7.2 | 1.1 | 4.2 | -0.7
C[C@@H]1CN([C@H](C)CO)C(=O)CCCn2nncc2CO[C@H]1CN(C)S(=O)(=O)c1ccc(Oc2ccccc2)cc1 | · | · | -6.2 | 4.1 | · | ·
COc1ccc(NC(=O)CS(=O)(=O)c2ccc(Br)cc2)cc1 | 2.3 | · | -0.9 | 1.3 | 1.7 | ·
O=C1c2cccnc2-c2ncccc21 | -3.7 | -2.9 | -7.7 | 6.2 | -0.7 | 1.9
CC(C)Oc1cccc(C(=O)Nc2nnc([C@H]3C[C@H](O)[C@@H](CO)O3)s2)c1 | · | · | 5.2 | · | · | ·
OC(COc1ccccc1)Cn1c2ccccc2c2ccccc21 (stereo not given) | 1.2 | 88.8* | 0.8 | 8.8 | -2.6 | 3.6
CCOc1ccc(S(=O)(=O)NCCC(=O)NCC(c2ccc(OC)cc2)N2CCOCC2)cc1 (stereo not given) | · | · | -8.0 | -4.5 | · | ·
CC(C)c1ccc(NC(=O)c2cc(S(=O)(=O)NCC3COc4ccccc4O3)ccc2F)cc1 (stereo not given) | 0.7 | 81.0* | -0.6 | 1.4 | -3.2 | 5.2
Cc1noc(C)c1C(=O)OC(C)C(=O)c1c[nH]c2ccccc12 (stereo not given) | · | · | -3.7 | 0.6 | · | ·
O=C(CSc1nc2cc3ccccc3cc2[nH]1)Nc1ccc(F)cc1 | 2.2 | 81.1* | 11.1 | 2.4 | 4.4 | 0.8
CCc1nc2ccc(C(=O)NCCc3ccccn3)cn2c1N(C)Cc1cccs1 | · | · | 5.9 | · | · | ·
CC(C)(C)c1ccc(S(=O)(=O)NCC(=O)Nc2ccc(-c3nc4ccccc4s3)cc2)cc1 | 5.6 | 95.7* | 0.6 | -1.7 | -1.7 | -13.5
Cc1cccc(CN(CC(=O)N/N=C/c2cccs2)S(=O)(=O)c2ccc(Cl)cc2)c1 | -2.4 | 77.5* | -10.1 | -0.8 | -3.6 | -19.5
COCCN(Cc1ccc(C)cc1)C(=O)[C@H]1O[C@@H](n2ccc(N)nc2=O)[C@H](O)[C@@H]1O | · | · | 0.2 | · | · | ·
CN(Cc1ccc(Cl)cc1Cl)C(=O)C1CSC2(C)CCC(=O)N12 (stereo not given) | · | · | -0.4 | -4.3 | · | ·
COc1ccc(N2CC(O)=C(c3nc(-c4ccc(Br)cc4)cs3)C2=N)cc1 | 14.7 | 10.1 | -2.9 | -3.2 | 58.0* | 6.0
C=CCn1c(C)cc(C(=O)COC(=O)CNC(=O)c2ccccc2)c1C | -7.0 | 87.3* | -11.1 | -3.6 | -7.6 | -11.1
O=C(c1ccc(CNc2c(NC3CCCCC3)c(=O)c2=O)cc1)N1CCc2ccccc21 | · | 73.5* | -0.1 | 2.4 | · | -6.8
COc1ccc(CCC(=O)Nc2ccc(S(=O)(=O)N3CCOCC3)cc2)cc1OC | · | · | -5.1 | 0.2 | · | ·
SMILES | CHOP UPR activ | CHOP inhibitor | NOD2 RIPK2 PPI | TLR9-MyD88 block | UPR XBP1 act | TLR4 MyD88 comp
Cc1cc(C)cc(NC(=O)C2CCN(c3cnccn3)CC2)c1 | 0.4 | -5.2 | 3.9 | 2.5 | -1.5 | 3.9
CCOC(=O)c1c(C)[nH]c(C(=O)C(C)OC(=O)c2cccc(OCc3c(C)noc3C)c2)c1C (stereo not given) | 2.1 | 80.2* | -12.4 | -6.5 | -0.8 | 2.3
COc1cc(OC)cc(C(=O)Nc2nnc(NC(=S)Nc3ccccc3)s2)c1 | -0.7 | 107.7* | -16.9 | 3.8 | -2.3 | 1.6
COc1cccc(-c2csc(N3CCN(C(=S)Nc4ccc(Cl)cc4)CC3)n2)c1 | 0.6 | 71.2* | -8.1 | 13.9 | -1.3 | -0.6
CC(=O)C1(O)CCC2C3CC(C)C4=CC(=O)C=CC4(C)C3(F)C(O)CC21C (stereo not given) | · | · | 5.9 | -13.9 | · | ·
O=C1CCCc2[nH]c3cccc(/C(=C/c4ccccc4)c4ccccc4)c3c21 | -1.3 | · | -4.1 | 6.6 | 1.9 | ·
CC1=CC(C)(C)N2C(=O)C3(NCCc4c3[nH]c3ccccc43)c3cc(C)cc1c32 (stereo not given) | 1.9 | -15.8 | 2.7 | 1.8 | -2.1 | ·
Cc1cccc(-c2noc(CSc3ccccc3)n2)c1 | 3.6 | 70.5* | 2.7 | 7.6 | -0.4 | -14.2
COc1cccc(-c2nnc3sc(C4CCCCC4)nn23)c1 | -0.9 | 73.7* | 0.5 | -13.2 | -4.3 | -2.4
O=C(c1cccs1)n1nc(-c2ccccc2)nc1NCc1ccc(F)cc1 | 1.6 | 26.1 | -0.7 | 6.0 | -2.0 | -1.0
COc1ccc(NC(=O)C(c2ccc(OC)cc2)n2c(=O)c(-c3ccco3)nc3ccccc32)cc1 (stereo not given) | · | · | -15.0 | · | · | ·
COc1cc(/C=C(\C#N)C(=O)N2CCOCC2)ccc1OCc1ccccc1 | 1.5 | -45.8 | 1.3 | -12.7 | 5.6 | -11.0
O=C(Nc1ccc(C(F)(F)F)cc1)c1cc(S(=O)(=O)NCC2COc3ccccc3O2)ccc1F (stereo not given) | -0.9 | 81.8* | -4.3 | 14.2 | -1.6 | 4.9
Cc1ccsc1C(=O)N1CCC1(C)C(=O)NCC(C)(C)C (stereo not given) | · | · | -2.3 | · | · | ·
O=C(/C(=N/N=C/c1ccc(O)c(O)c1O)c1ccccc1)c1ccccc1 | 0.0 | 72.1* | -5.6 | 6.5 | 0.3 | -3.4
Cc1cccc(N2CCN(CC(=O)Nc3ccccc3[N+](=O)[O-])CC2)c1C | 2.3 | 76.8* | -8.7 | -3.3 | -0.3 | -1.9
COc1ccc(NC(=O)Cn2c(-c3ccccc3)cn(-c3ccc(C)cc3)c2=O)cc1 | 1.5 | 72.1* | -2.7 | 12.1 | 0.2 | 6.7
CC(C)(C)C1CCc2onc(C(=O)Nc3cnn(Cc4ccc(F)cc4)c3)c2C1 (stereo not given) | 3.4 | 86.2* | 2.9 | 0.9 | 4.2 | 13.3
CC1=C(C(=O)N2CCCCCC2)CC(CC(=O)NCCCN(C)C)C(=O)N1Cc1ccc(C(C)(C)C)cc1 (stereo not given) | · | · | -1.6 | · | · | ·
O=C(C1=NOC2(C1)C(=O)Nc1ccccc12)N1CCCC1 (stereo not given) | · | · | -4.2 | · | · | ·
CCCn1c(N/N=C\C=C\c2ccccc2)nc2c1c(=O)[nH]c(=O)n2C | -0.5 | 92.8* | 5.1 | -3.4 | 3.7 | 2.7
